Key:
[1] = Inhibitory concentration towards rat mitochondrial F1F0-ATP synthase using a hexokinase / glucose-6-phosphate dehydrogenase coupled assay
How it was run: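 ATP synthesis was run in 10 mM HEPES pH 8. Diluted enzyme was mixed with glucose, MgCl2, KPO4, potassium succinate and AMP (to block adenylate kinase) and incubated 30 min with gentle shaking. Inhibitor was then added from 50% DMSO (final DMSO 5%) for 15 min. Coupling enzymes started the reaction, and the rise in A340 was monitored.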

[2] = target: Mitochondrial F1F0 ATP synthase (Rattus norvegicus); experiment: Inhibitory concentration towards rat mitochondrial F1F0 ATP hydrolase using a pyruvate kinase / lactate dehydrogenase system
[3] = Inhibitory concentration towards rat mitochondrial F1F0-ATP synthase using a pyruvate kinase / lactate dehydrogenase system

| Structure (SMILES) | IC50 [1] [µM] | IC50 [2] [µM] | IC50 [3] [µM] |
| --- | --- | --- | --- |
| CC1(C)Oc2ccc(C#N)cc2[C@H](N(Cc2ncc[nH]2)c2ccccc2)[C@H]1O |  | 2 |  |
| CC1(C)Oc2ccc(C#N)cc2[C@H](/N=C(/NC#N)Nc2ccc(Cl)cc2)[C@H]1O | 12 | > 100 |  |
| CC1(C)Oc2ccc(C#N)cc2[C@H](N(Cc2ncc[nH]2)c2ccc(Cl)cc2)[C@H]1O [BMS-191095] | 4 | 0.48 |  |
| CC1(C)Oc2ccc(C#N)cc2C(Nc2ccc(Cl)cc2)C1O (racemic) |  | 45 |  |
| CC1(C)Oc2ccc(C#N)cc2[C@@H](/N=C(\NC#N)Nc2ccc(Cl)cc2)[C@@H]1O | 30 |  | > 100 |
| COc1ccc(Cl)cc1C(=O)NCCc1ccc(S(=O)(=O)NC(=O)NC2CCCCC2)cc1 [GLYBURIDE] | > 100 |  |  |
| CC1(C)Oc2ccc(C#N)cc2[C@H](N(Cc2ncco2)c2ccccc2)[C@H]1O |  | > 100 |  |

The next lines start with the values.

| IC50 [1] [µM] | IC50 [2] [µM] | IC50 [3] [µM] | Structure (SMILES) |
| --- | --- | --- | --- |
| 18 |  |  | CC1(C)Oc2ccc(S(=O)(=O)N3CCCCC3)cc2[C@H](N(Cc2ncc[nH]2)c2ccc(Cl)cc2)[C@H]1O |
|  | 470 |  | CC1(C)Oc2ccc(C#N)cc2C(N(Cc2ncc[nH]2)c2ccc(Cl)cc2)C1O (racemic) |
|  | 4.2 |  | CC1(C)Oc2ccc(C#N)cc2[C@@H](N(Cc2ncc[nH]2)c2ccccc2)[C@@H]1O |
| 3.8 | 0.24 |  | CC1(C)Oc2ccc(C#N)cc2[C@@H](N(Cc2ncc[nH]2)c2ccc(Cl)cc2)[C@@H]1O |

— ChEMBL document CHEMBL1148474, “Small molecule mitochondrial F1F0 ATPase hydrolase inhibitors as cardioprotective agents. Identification of 4-(N-arylimidazole)-substituted benzopyran derivatives as selective hydrolase inhibitors” (J Med Chem, 2004)
